Rin1 Abl inh: inhibitors of Rin1-Abl protein binding, primary screen, biochemical, TR-FRET; inhibition, % at 7.35 µM; Tyrosine-protein kinase ABL1 (Homo sapiens) + Ras and Rab interactor 1 (Homo sapiens), …; AID 588664, 2011; hit rate 0.4% among 360,000; in the data active = inhibition above about 5%, passing the limit was not always enough
Arrestin-AP2 inh: inhibitors of beta-arrestin/AP2 binding, primary screen, biochemical, GPCR trafficking, flow cytometry. FITC-arrestin peptide / GST-AP2 beads; AP2 beta2 appendage carries R879A mutation. beta-arrestin 1 C-terminal peptide binding to AP2 beta2-adaptin appendage (human). hit rate 0.31% among 340,000. AID 504490, 2011. inhibition, % at 10 µM;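 active = inhibition above a set limit, near 3 SD of compounds lacking own fluorescence, cut at about 54% in these data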
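Measured by: flow cytometry, FL1 (488/535 nm); Material: AP2 appendage R879A on GSH beads; Evaluation: percent response; Timing: pre-incubation 12 min, peptide binding 1 h, room temperature; Also added: 50 nM FITC-arrestin peptide; Medium: PBS with 0.05% Tween 20 and 0.1% BSA.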
MBD2 DNA inh: inhibitors of MBD2 binding to methylated DNA, primary screen, biochemical, TR-FRET, DNA-binding domain, human; inhibition, % at 4.4 µM; MBD2 binding to methylated oligonucleotide; hit rate 0.31% among 370,000; in the data active = inhibition above about 13%
UHRF1 binding: UHRF1 methylated DNA binding inhibitors, primary screen, counter-screen for MBD2 inhibitor project, biochemical, TR-FRET, human UHRF1, single concentration; E3 ubiquitin-protein ligase UHRF1 (Homo sapiens), Q96T88; UHRF1 binding to methylated oligo; inhibition, % at 4.4 µM; hit rate 0.75% among 370,000; in the data active = inhibition above about 21%;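 note: UHRF1 SRA domain binding a hemimethylated CpG hairpin DNA probe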
B2AR ag: beta2AR agonists driving receptor internalization, primary screen, cell-based, FAP fluorogen, flow cytometry; Beta-2 adrenergic receptor (Homo sapiens), P07550; Am2.2-beta2AR cells; response, % (concentration not given with the values); hit rate 0.43% among 340,000; AID 504454, 2011;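 active = response above a set limit, near 3 SD of response in nonfluorescent compounds, cut at about 42% in these data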
ABHD5-PLIN5 inh: ABHD5-PLIN5 interaction inhibitors, primary screen, cell lysate, split luciferase complementation, luminescence; Perilipin-5 (Homo sapiens) + 1-acylglycerol-3-phosphate O-acyltransferase ABHD5 (Homo …; Split G. princeps luciferase complementation, 4 h; inhibition, % at 4 µM; hit rate 0.78% among 360,000;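 active = inhibition above the mean inhibition across every tested compound plus 3 SD, cut at about 22% in these data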
ABHD5 PLIN5 conf: ABHD5-PLIN5 interaction inhibitors, confirmation, biochemical, luminescence. inhibition, % at 4 µM. hit rate 67% among 2,200. shares compounds with ABHD5-PLIN5 inh; in the data active = inhibition above about 23%
HNF4 counter: HNF4 dimerization inhibitors, counter-screen for ABHD5-PLIN5 interaction inhibitor project, biochemical, split-luciferase complementation, luminescence | AID 651674, 2012 | shares compounds with ABHD5-PLIN5 inh | hit rate 77% among 2,200 | inhibition, % at 4 µM;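 active = mean inhibition across replicate wells exceeding the computed hit threshold, cut at about 13% in these data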;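 note: light from luciferase halves that rejoin when HNF4 fusion proteins dimerize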
Target sequence (P41235 whole entry, looked up, the tested form may be a part): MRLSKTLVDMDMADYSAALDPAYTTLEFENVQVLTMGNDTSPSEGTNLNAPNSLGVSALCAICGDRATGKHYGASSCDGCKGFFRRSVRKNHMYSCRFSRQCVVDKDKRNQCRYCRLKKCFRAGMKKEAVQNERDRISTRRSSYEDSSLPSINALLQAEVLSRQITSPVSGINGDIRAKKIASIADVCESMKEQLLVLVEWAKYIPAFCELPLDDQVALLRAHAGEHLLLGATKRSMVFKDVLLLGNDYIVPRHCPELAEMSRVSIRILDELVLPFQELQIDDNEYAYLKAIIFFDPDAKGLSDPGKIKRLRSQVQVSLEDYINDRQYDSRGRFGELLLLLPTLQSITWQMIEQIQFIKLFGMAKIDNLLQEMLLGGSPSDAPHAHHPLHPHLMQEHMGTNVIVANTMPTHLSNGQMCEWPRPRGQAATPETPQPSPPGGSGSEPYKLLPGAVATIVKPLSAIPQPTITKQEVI
A number is an active result; – = inactive; · = no result shown; ! = a repeat was not active. Shown are actives, neighbours in structure and some others; about 2.5% of the full set was active somewhere.

SMILES | Rin1 Abl inh | Arrestin-AP2 inh | MBD2 DNA inh | UHRF1 binding | B2AR ag | ABHD5-PLIN5 inh | ABHD5 PLIN5 conf | HNF4 counter
Cc1ccc(NC(=S)NNC(=O)CSc2nnc(-c3ccc(C)cc3)n2C2CCCCC2)cc1 | · | · | – | – | · | · | · | ·
COc1cc(OC)c(C(=O)/C=C/c2ccccc2)c(O)c1O | – | – | – | – | – | 39 | 50 | 38
COC(=O)c1cc(-c2ccc(-c3ccccc3)c(F)c2)c(=O)n2c1CCC2 | · | · | – | – | · | · | · | ·
COC(=O)N1CCC[C@H]1c1cccc2[nH]cc(C)c12 | · | · | – | – | · | · | · | ·
CC[n+]1ccc(/C=C/c2ccc(N(C)C)cc2)c2ccccc21 | – | – | – | – | – | 27.7 | 32.2 | 32.5
Cc1c(Br)c(=O)oc2c(Br)c(O)ccc12 | – | – | – | – | – | – | · | ·
C#CCOCCOCCOCCNc1nc(N2CCN(C(=O)CCCCCCCCCCNC(=O)[C@H](CCCCN)n3cc(CCCC(=O)O)nn3)CC2)nc(N2CCN(C(=O)CCCCCCCCCCNC(=O)[C@@H]([C@H](C)O)n3cc(C)nn3)CC2)n1 | – | – | · | · | – | 36.7 | – | –
COCCCN1C(=O)[C@H](CC(=O)NCCCCc2ccccc2)[C@]2(C(=O)OC)CCCCC=C12 | · | · | – | – | · | · | · | ·
CCc1nnc(NC(=O)c2nc(S(=O)(=O)Cc3ccc(C)cc3)ncc2Cl)s1 | – | – | – | – | – | 25 | 68 | 43
CC(C)N1CCC2(CC1)N=C(c1ccc3c(c1)OCO3)CC(c1cc(Cl)ccc1O)N2 (stereo not drawn) | – | – | – | – | – | 75 | 31 | 62
COc1ccc(/C=C/C(=O)c2cc(F)ccc2OC(=O)c2ccc(OC)c(OC)c2)cc1OC | – | – | – | – | – | 46.0 | 76.6 | 52.4
CSc1nnc(NC(=O)c2nc(S(=O)(=O)Cc3cccc(C)c3)ncc2Cl)s1 | – | – | – | – | – | 30 | 86 | 56
Cc1ccccc1NC(=O)OC1CCC12CCC(c1ccccc1)CC2 (stereo not drawn) | · | · | – | – | · | · | · | ·
Cc1ccc(NC(=O)CN2C(=O)N/C(=C/c3ccc(C)o3)C2=O)cc1 | – | – | – | – | – | 42.0 | 45.6 | 87.7
Cc1ccc(-n2nnnc2Sc2ccc(S(=O)(=O)NCCN(C)C)cc2[N+](=O)[O-])cc1 | – | – | – | – | – | 31.2 | – | 34.2
COc1ccc(Nc2nnc(-c3ccc(C)cc3)c3ccccc23)cc1C(=O)N1CCCCC1 | – | – | – | – | – | – | · | ·
CCCCOCCCNC(=O)C[C@H]1C(=O)N(Cc2ccc(OC)cc2)C2=CCCCC[C@@]21C(=O)OC | · | · | – | – | · | · | · | ·
O=C(COc1ccc(F)cc1Cl)Nc1nnc(-c2ccc(F)c(F)c2)o1 | · | · | – | – | · | · | · | ·
Cc1c(Cl)sn(-c2ccc(Cl)cc2)c1=O | – | – | – | – | 48.8 | 26.1 | 77.5 | 106.6
CCOC(=O)C1CCN(C2CC(=O)N(c3ccc(OCC)cc3)C2=O)CC1 (stereo not drawn) | – | – | – | – | – | – | · | ·
Cn1cccc1/C=C1\CCC/C(=C\c2cccn2C)C1=O | – | – | – | – | – | 48 | – | 40
O=C1CC(c2ccco2)Cc2nc(N3CCc4ccccc4C3)ncc21 (stereo not drawn) | – | – | – | – | – | 27.5 | – | 23.2
O=C(C=Cc1ccccc1O)c1ccccc1O | – | – | – | – | – | 73 | 98 | 90
CCOc1ccc2[nH]c(=O)c(CN(Cc3ccco3)C(CC)c3nnnn3Cc3ccccc3)cc2c1 (stereo not drawn) | – | – | – | – | – | 24 | – | 21
Cc1cccc(CS(=O)(=O)c2ncc(Cl)c(C(=O)Nc3nnc(C(C)C)s3)n2)c1 | – | – | · | · | – | 52 | 90 | 59
SMILES | Rin1 Abl inh | Arrestin-AP2 inh | MBD2 DNA inh | UHRF1 binding | B2AR ag | ABHD5-PLIN5 inh | ABHD5 PLIN5 conf | HNF4 counter
CN(C)C(=O)c1cccc(-c2cnc3c(NC=O)cc(-c4ccccc4Cl)cn23)c1 | – | · | – | – | · | 23.5 | – | –
C#CCOCCOCCOCCNc1nc(N2CCN(C(=O)CCCCCCCCCCNC(=O)[C@@H](CCSC)n3cc(CCO)nn3)CC2)nc(N2CCN(C(=O)CCCCCCCCCCNC(=O)[C@H](CCSC)n3cc(CCO)nn3)CC2)n1 | – | – | – | – | – | 43.7 | – | –
COc1ccc(-n2c(COc3ccc(C)cc3)nnc2SCC(=O)Nc2ccc(S(=O)(=O)Nc3cc(C)nc(C)n3)cc2)cc1 | · | · | – | – | · | · | · | ·
O=C(Cn1nc(Cl)nc1Cl)c1ccc(F)cc1 | – | – | – | – | – | – | · | ·
C=CCN1C(=O)N/C(=C/c2ccc(C)o2)C1=O | – | – | – | – | – | 31.5 | – | 87.9
COc1ccc(Nc2nc(NN)nc(C)c2[N+](=O)[O-])cc1 | – | – | – | – | – | – | · | ·
Cc1cccc(NC(=O)c2sc3nc(C)nc(N4CCOCC4)c3c2C)c1 | – | · | – | – | · | – | · | ·
Cc1cccc(/C=C(\c2nc3ccccc3[nH]2)S(=O)(=O)c2ccccc2)c1 | – | – | – | – | – | 42 | 84 | 68
COc1ccc(-c2cc(C(F)(F)F)nc(SCC(=O)N3CCOCC3)n2)cc1OC | – | – | – | – | – | – | · | ·
C#CCOCCOCCOCCNc1nc(N2CCN(C(=O)Cn3cc(CCCN=C(N)N)nn3)CC2)nc(N2CCN(C(=O)[C@H]([C@@H](C)CC)n3cc(CCCCN)nn3)CC2)n1 | – | – | – | – | – | – | · | ·
O=C(CSc1n[nH]c(-c2ccccc2)n1)NC(=O)NCc1ccco1 | – | – | – | – | – | 23.5 | – | –
O=C(O)c1cccc(Nc2ccc([N+](=O)[O-])c3nonc23)c1 | – | – | – | – | – | – | · | ·
CC1=NOC(=O)/C1=C/c1ccc(-c2ccc(Cl)cc2)o1 | – | – | · | · | 65 | 33 | 99 | 107
COC(=O)Cn1nc(-c2ccccc2)c2cccc(C(F)(F)F)c21 | · | · | – | – | · | · | · | ·
Cc1ccc(NC(=O)C2CCCN(c3nnc(-n4cccc4)s3)C2)c(C)c1 (stereo not drawn) | · | · | – | – | · | · | · | ·
CCCCCN1CCCCC(NC(=O)c2ccc(C)cc2)C1=O (stereo not drawn) | · | · | – | – | · | · | · | ·
CCN(CC)C(=O)N1CCN(C(=O)N(CC)CC)CC1 | – | – | – | – | – | – | · | ·
O=C(CCCC1=NS(=O)(=O)c2ccccc2N1)N1CCN(c2ccccc2Cl)CC1 | · | · | – | – | · | · | · | ·
Cc1ccc(Cn2nnc3c2-c2ccccc2S(=O)(=O)N(C(C)(C)C)C3)cc1 | · | · | – | – | · | · | · | ·
